# Screens (PubChem)
# Rev-erbA mod = modulators of Rev-erb alpha DNA binding, primary screen, biochemical, FITC-DNA, fluorescence polarization, uHTS | Rev-erbα–FITC-DNA binding, 90 min | activity, % at 10 µM | 0.79% of 370,000 active | AID 1259318, 2017;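 active = activity above about 14%, limit read from the data; passing the limit was not always enough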;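 note: 0% = DMSO wells with 35 nM protein and 100% = DMSO wells with 750 nM protein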
# PG9 binder = binders of HIV-1 gp120 antibody PG9, primary screen, biochemical, TR-FRET. TR-FRET gp120-PG9 antibody binding. 0.43% of 360,000 active. AID 624416, 2012. inhibition, % at 6.7 µM; in the data active = inhibition above about 8.5%
# MC4R antag cAMP = MC4R antagonists of cAMP signaling, primary screen, cell-based, TR-FRET, antagonist arm of biased-ligand search. MC4R-expressing cells, MTII-stimulated cAMP, LANCE TR-FRET. inhibition, % at 6.5 µM. 0.48% of 360,000 active;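 active = inhibition above its plate's cutoff, the mean of tested wells on that plate plus 3 SD, cut at about 29% in these data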;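 note: 0% = Melanotan II alone and 100% = Melanotan II plus saturating MCL0020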
# Target sequence (P32245 whole entry, looked up): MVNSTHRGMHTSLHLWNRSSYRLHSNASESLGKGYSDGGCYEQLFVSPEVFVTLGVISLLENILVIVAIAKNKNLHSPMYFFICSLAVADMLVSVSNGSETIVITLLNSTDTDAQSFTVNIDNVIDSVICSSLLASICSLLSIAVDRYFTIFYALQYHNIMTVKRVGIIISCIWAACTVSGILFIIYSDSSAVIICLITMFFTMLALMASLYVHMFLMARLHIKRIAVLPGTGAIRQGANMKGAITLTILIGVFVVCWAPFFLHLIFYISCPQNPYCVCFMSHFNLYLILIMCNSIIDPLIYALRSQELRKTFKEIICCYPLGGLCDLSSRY
#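 material = U2OS cells stably expressing human melanocortin 4 receptor (MC4R) | also added = Melanotan II challenge | dosing = single nominal compound dose of 6.5 µM | detection = TR-FRET with Eu-cAMP and labeled anti-cAMP, 671 nm | replication = singlicate | timing = compound 30 min, challenge 1 h, detection 1 h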
# NR2E3 ag-1 = NR2E3 agonists in two-hybrid cells, primary screen, cell-based, luminescence, CHO-S, Gal4-NCOR/VP16-NR2E3 | Photoreceptor-specific nuclear receptor (Homo sapiens), Q9Y5X4 | luciferase | inhibition of corepressor binding, % at 3.98 µM | 0.35% of 360,000 active;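 active = inhibition above the mean of all tested compounds plus 3 SD, cut at about 70% in these data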;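 note: 0% = DMSO with NR2E3 transfected cells and 100% = cells lacking NR2E3 construct; higher means lower luciferase signal from less NR2E3 corepressor binding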
# NR2E3 ag-2 = inhibitors of NR2E3-RetCOR corepressor binding, primary screen, NR2E3 agonist project, biochemical, TR-FRET, GST-NR2E3, biotin-RetCOR | 0.12% of 320,000 active | Photoreceptor-specific nuclear receptor (Homo sapiens), Q9Y5X4 | inhibition of corepressor binding, % at 4.78 µM | 1536-well | AID 2300, 2010;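 active = percent inhibition above the cutoff of mean plus 3 SD of all tested compounds, set per screening campaign, cut at about 20% in these data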;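 note: 0% = DMSO wells and 100% = biotin wells as full block of FRET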
#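 Material – GST-tagged NR2E3 plus biotinylated RetCOR corepressor · Quantity – NR2E3 fusion 1.35 nM · Times – 5 h incubation at 4 °C · Medium – pH 7.5 Tris-based buffer · Technique – TR-FRET, Eu(K)-anti-GST donor, streptavidin-D2 acceptor, ex 340, em 617/671 nm · Benchmarks – high control biotin, low control 0.6% DMSO · Format – 1536-well plates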
# MC4R barr agon = MC4R agonists recruiting beta-arrestin, primary screen, cell-based, luminescence, agonist arm of biased-ligand search | Melanocortin receptor 4 (Homo sapiens), P32245 | U2OS MC4R beta-arrestin complementation; percent of melanotan II response, DMSO zero | activation, % at 8.9 µM | 0.98% of 360,000 active | AID 540308, 2011;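 active = activation above a per-plate cutoff, the mean activation of sample wells on that plate plus 3 SD, cut at about 8% in these data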
# PG9 binder conf = binders of anti-gp120 antibody PG9, confirmation, biochemical, TR-FRET. shares compounds with PG9 binder. TR-FRET PG9 antibody binding. inhibition, % at 6.7 µM. 90% of 1,500 active; in the data active = inhibition above about 9%
# PGV04 counter = binders of control antibody PGV04, counter-screen for PG9 antibody binder project, biochemical, TR-FRET, distinct HIV envelope site; shares compounds with PG9 binder; TR-FRET PGV04 antibody-gp120 binding; inhibition, % at 6.7 µM; 95% of 1,500 active; in the data active = inhibition above about 9.5%
# PG9 bind DR = small-molecule binders of antibody PG9, dose response, biochemical, TR-FRET, HIV-1 gp120 antibody | shares compounds with PG9 binder | TR-FRET PG9 antibody-gp120 binding inhibition | 95 tested, under 10 active | IC50, µM; in the data active = IC50 below about 10 µM
# PGV04 binding DR = binders of control antibody PGV04, dose response, counter-screen for PG9 antibody binder project, biochemical, TR-FRET, distinct HIV envelope site; TR-FRET binding to control antibody PGV04; 20% of 95 active; shares compounds with PG9 binder; IC50, µM
# PG126 binding DR = binders of control antibody PG126, dose response, counter-screen for PG9 antibody binder project, biochemical, TR-FRET, distinct HIV envelope site; shares compounds with PG9 binder; TR-FRET binding to antibody PG126, counterscreen; IC50, µM; 20% of 95 active; AID 651939, 2012
# Rev-erbA confirm = modulators of Rev-erb alpha DNA binding, confirmation, biochemical, FITC-DNA, fluorescence polarization, single point | shares compounds with Rev-erbA mod | 90 min | activation, % at 25 µM | 61% of 3,000 active | AID 1259319, 2017;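 active = activation at or above a set limit, or at least 3 SD above the negative control mean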;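 note: 0% = 35 nM protein with DMSO and 100% = 750 nM protein high control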
# RORg counter = modulation of RORgamma DNA binding, dose response, counter-screen for Rev-erb alpha modulator project, biochemical, fluorescence polarization, FITC-DNA; shares compounds with Rev-erbA mod; purified RORgamma protein-FITC-DNA binding; IC50, µM; 8% of 910 active; AID 1259320, 2017;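 active = Compounds whose fitted half-maximal concentration for disrupting protein-DNA binding is below 10 micromolar; the record names Rev-erb in its text, so the target is in doubt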
# * hit, by the source's call; i = inactive; x = no result given; + = active, no number. Sampled rows, rich in hits. Any-hit rate of the full collection: about 2.7%. Cut-off read from the data, not from the text of the source, unless noted: active = IC50 below about 9 µM; inactive = the rest.
SMILES,Rev-erbA mod,PG9 binder,MC4R antag cAMP,NR2E3 ag-1,NR2E3 ag-2,MC4R barr agon,PG9 binder conf,PGV04 counter,Rev-erbA confirm,others
CC(NC(=S)Nc1ccccc1C(F)(F)F)C1CC2CCC1C2 (centres undefined),2,1,8,-18,0,0,x,x,x,
CS(=O)(=O)c1ncc(Cl)c(C(=O)Nc2ccc(OC(F)F)cc2)n1,x,x,12,10,4,-2,x,x,x,
CCOc1ccc(C(=O)Nc2ccc(C(F)(F)F)n(C)c2=O)cc1,35*,-2,16,13,6,0,x,x,8,
CC(=O)c1sc(NC(=O)COc2ccc(Br)cc2)nc1C,43*,18*,7,-56,0,2,21*,60*,49*,RORg counter=>40
COc1ccc(/C(C#N)=C/c2cccnc2)cc1,-1,-1,0,-75,x,0,x,x,x,
CCCCNC(=O)C1(C)CCN1C(=O)c1ccccc1Br (centres undefined),-6,0,5,-14,x,-2,x,x,x,
COc1ccccc1N1CCN(Cc2ccc(-c3ccccc3[N+](=O)[O-])o2)CC1,-1,-2,2,25,1,1,x,x,x,
Cc1nc(SCC(=O)NCCc2ccccc2)c2oc3ccccc3c2n1,+,26*,-1,13,-1,2,88*,74*,+,PG9 bind DR=3.4*;PGV04 binding DR=2.4*;PG126 binding DR=2.3*;RORg counter=>40
Cc1ccccc1OCCC(=O)Nc1ccc2c(C)cc(=O)oc2c1,23*,10*,4,-37,-4,-5,15*,38*,6,
c1ccc(CCNc2ncnc3sccc23)nc1,-1,0,10,2,0,0,x,x,x,
CCCCn1nnnc1C(c1cc2ccccc2o1)N1CCN(c2c(C)cccc2C)CC1 (centres undefined),3,0,x,-18,x,x,x,x,x,
COc1ccc(/C=N/Nc2cc(N(C)C)nc(N(C)C)n2)cc1,-8,-2,4,-5,0,1,x,x,x,
CCn1c(=O)c(C(=O)Nc2ccccc2S(N)(=O)=O)c(O)c2ccccc21,20*,15*,1,-49,3,-1,7,14*,17,
CC1(Cc2cc(Cl)ccc2C(F)(F)F)C(=O)Nc2ccc(OC(F)(F)F)cc21 (centres undefined),x,x,15,21,x,2,x,x,x,
CCCC(=O)N1CCN(c2ccc(NC(=S)NC(=O)c3cccc(C)c3)cc2)CC1,5,-2,3,-85,2,0,x,x,x,
CCc1cccc(C)c1NC(=O)c1cc(=O)[nH]c2ccc(S(=O)(=O)N3CCOCC3)cc12,-1,14*,16,5,1,-3,18*,28*,x,
Cc1ccc(COC[C@H](CC(C)C)N2CCN(C(=O)c3cccc(C(F)(F)F)c3)CCC2=O)cc1,-5,0,x,3,x,x,x,x,x,
Cc1ccc(NC(=O)CSc2nc3ncc(Br)cc3[nH]2)cc1C,195*,45*,-3,-34,1,6,66*,79*,186*,RORg counter=>40
Cc1ccccc1NC1=C/C(=N\S(=O)(=O)c2ccc(C(=O)O)cc2)c2ccccc2C1=O,-10,-6,-24,25,19,-4,x,x,x,
O=C(Nc1nc(=O)c2ccccc2s1)c1ccc(Cl)cc1,78*,25*,4,-6,1,4,50*,68*,107*,RORg counter=>40
COc1ccc(CN(C(=O)c2snc(C(N)=O)c2N)C(C(=O)NC2CCCC2)c2ccc(OC)c(OC)c2)cc1 (centres undefined),0,-1,0,-10,1,1,x,x,x,
CCOc1ccc(S(=O)(=O)c2ccc(C)cc2)c2c1no[n+]2[O-],1,-2,1,-1,x,0,x,x,x,
Cc1ccsc1C(=O)Nc1ccc(O)c(-c2nc3ccccc3s2)c1,450*,51*,0,-50,17,6,58*,78*,354*,RORg counter=>40
CCCCn1c(SC(C)C(=O)NCC2CCCO2)nc2cc(C(=O)OC)ccc2c1=O (centres undefined),40*,-1,5,-28,-1,-2,x,x,32*,RORg counter=>40
Cc1cc(C)c(NC(=O)CSc2nc3ncc(Br)cc3[nH]2)c(Cl)c1,47*,35*,-6,-13,0,1,39*,63*,64*,RORg counter=i
N#Cc1ccc(OCC(=O)N[C@@H](Cc2ccccc2)c2nc3ccccc3[nH]2)cc1,2,0,x,x,x,x,x,x,x,
O=C(CCCn1c(=S)[nH]c2cc3c(cc2c1=O)OCO3)NCc1ccccc1Cl,50*,19*,-3,-7,3,0,21*,21*,33*,PG9 bind DR=>67;PGV04 binding DR=i;PG126 binding DR=i;RORg counter=>40
COc1cc(OC)cc(-c2c(-c3cccs3)c3cc(-c4ccc(N(C)C)nc4)ccc3n2C)c1,24*,1,1,-18,4,-1,x,x,1,
